Laboratory results taken from ChEMBL document CHEMBL5661979, “Pharmacological inhibition of BMK1 suppresses tumor growth through promyelocytic leukemia protein” (Cancer Cell, 2010).

What was measured:
[1] = target: Serine/threonine-protein kinase MRCK beta (Homo sapiens, UniProt Q9Y5S2); assay: Inhibition of MRCKB in human HeLa cells lysate pre incubated for 15 mins followed by ATP acyl phosphate probe addition and measured after 10 mins by LC-MS/MS analysis; assay type: subcellular
[2] = target: 5'-AMP-activated protein kinase catalytic subunit alpha-1 (Homo sapiens, UniProt Q13131); assay: Inhibition of AMPKalpha1 in human HeLa cells lysate pre incubated for 15 mins followed by ADP acyl phosphate probe addition and measured after 10 mins by LC-MS/MS analysis; assay type: subcellular
Chain of 5'-AMP-activated protein kinase catalytic subunit alpha-1 (Q13131 whole entry, the tested form may be a part): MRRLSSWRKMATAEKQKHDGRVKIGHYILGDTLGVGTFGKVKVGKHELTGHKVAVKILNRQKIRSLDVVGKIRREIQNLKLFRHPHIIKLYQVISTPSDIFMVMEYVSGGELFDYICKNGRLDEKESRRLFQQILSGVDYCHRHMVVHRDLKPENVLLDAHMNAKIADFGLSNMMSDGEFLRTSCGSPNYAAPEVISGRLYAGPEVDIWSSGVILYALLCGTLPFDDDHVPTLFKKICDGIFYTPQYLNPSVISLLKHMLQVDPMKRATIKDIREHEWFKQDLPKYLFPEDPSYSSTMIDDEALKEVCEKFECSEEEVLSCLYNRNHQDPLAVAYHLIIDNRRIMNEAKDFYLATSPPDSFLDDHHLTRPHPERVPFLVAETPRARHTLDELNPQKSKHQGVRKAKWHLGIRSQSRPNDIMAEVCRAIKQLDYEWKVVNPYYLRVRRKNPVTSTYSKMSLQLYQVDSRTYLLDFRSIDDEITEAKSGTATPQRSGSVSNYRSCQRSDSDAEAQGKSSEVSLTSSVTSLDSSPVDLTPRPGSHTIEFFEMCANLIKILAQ
In short: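 HeLa cell lysates (5 mg/mL total protein) were preincubated with inhibitor at 0, 0.8, 2, 10 or 50 μM for 15 min. ATP or ADP acylphosphate probe was then added (5 μM final) for 10 min, and reactions were stopped with urea. Up to four fragment ions per kinase probe-peptide were quantified by targeted MS. % inhibition was taken relative to untreated lysate. Run in duplicate.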

[3] = target: Calcium/calmodulin-dependent protein kinase kinase 1 (Homo sapiens, UniProt Q8N5S9); assay: Inhibition of CAMKK1 in human HeLa cells lysate pre incubated for 15 mins followed by ADP acyl phosphate probe addition and measured after 10 mins by LC-MS/MS analysis; assay type: subcellular
In short: (§1)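 KiNativ profiling in HeLa lysate (5 mg/mL total protein). Lysate incubated 15 min with inhibitor at 50, 10, 2, 0.8 or 0 μM. ATP or ADP acylphosphate probe then added (5 μM final) and reacted 10 min. Reaction stopped with urea and analysed by targeted MS, using up to four fragment ions per kinase peptide-probe conjugate. % inhibition taken against untreated lysate. Run in duplicate.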

[4] = target: Dual specificity protein kinase CLK3 (Homo sapiens, UniProt P49761); assay: Inhibition of CLK3 in human HeLa cells lysate pre incubated for 15 mins followed by ADP acyl phosphate probe addition and measured after 10 mins by LC-MS/MS analysis; assay type: subcellular
Chain of Dual specificity protein kinase CLK3 (P49761 whole entry): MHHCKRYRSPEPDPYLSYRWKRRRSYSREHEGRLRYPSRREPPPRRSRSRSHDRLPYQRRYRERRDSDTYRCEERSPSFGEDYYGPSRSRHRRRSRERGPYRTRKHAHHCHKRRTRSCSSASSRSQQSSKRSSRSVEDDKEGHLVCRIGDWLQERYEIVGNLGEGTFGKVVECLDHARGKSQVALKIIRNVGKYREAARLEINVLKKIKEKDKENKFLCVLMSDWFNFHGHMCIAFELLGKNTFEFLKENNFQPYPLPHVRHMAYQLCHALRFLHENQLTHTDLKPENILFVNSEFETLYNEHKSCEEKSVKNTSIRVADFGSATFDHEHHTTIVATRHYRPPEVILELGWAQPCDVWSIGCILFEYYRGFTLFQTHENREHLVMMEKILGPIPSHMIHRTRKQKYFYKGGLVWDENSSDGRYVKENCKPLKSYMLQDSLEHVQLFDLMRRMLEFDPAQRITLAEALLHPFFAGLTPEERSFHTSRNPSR

[5] = Inhibition of MST4/YSK1 in human HeLa cells lysate pre incubated for 15 mins followed by ADP acyl phosphate probe addition and measured after 10 mins by LC-MS/MS analysis; assay type: subcellular
[6] = target: T1, EKC/KEOPS complex subunit TP53RK (Homo sapiens) (UniProt Q96S44); assay: Inhibition of PRPK in human HeLa cells lysate at 50 uM pre incubated for 15 mins followed by ADP acyl phosphate probe addition and measured after 10 mins by LC-MS/MS analysis relative to control; assay type: subcellular; conditions: time 25.0 min
T1 sequence (whole entry): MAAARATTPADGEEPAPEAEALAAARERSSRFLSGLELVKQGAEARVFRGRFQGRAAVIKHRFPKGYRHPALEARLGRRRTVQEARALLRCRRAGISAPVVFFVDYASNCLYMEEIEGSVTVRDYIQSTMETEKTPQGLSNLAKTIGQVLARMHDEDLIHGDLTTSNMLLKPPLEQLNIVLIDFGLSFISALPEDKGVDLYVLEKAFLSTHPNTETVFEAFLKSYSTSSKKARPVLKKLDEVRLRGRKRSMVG

[7] = target: Calcium/calmodulin-dependent protein kinase type 1D (Homo sapiens, UniProt Q8IU85); assay: Inhibition of CAMK1d in human HeLa cells lysate at 50 uM pre incubated for 15 mins followed by ADP acyl phosphate probe addition and measured after 10 mins by LC-MS/MS analysis relative to control; assay type: subcellular; conditions: time 25.0 min
Chain of Calcium/calmodulin-dependent protein kinase type 1D (Q8IU85 whole entry, looked up, the tested form may be a part): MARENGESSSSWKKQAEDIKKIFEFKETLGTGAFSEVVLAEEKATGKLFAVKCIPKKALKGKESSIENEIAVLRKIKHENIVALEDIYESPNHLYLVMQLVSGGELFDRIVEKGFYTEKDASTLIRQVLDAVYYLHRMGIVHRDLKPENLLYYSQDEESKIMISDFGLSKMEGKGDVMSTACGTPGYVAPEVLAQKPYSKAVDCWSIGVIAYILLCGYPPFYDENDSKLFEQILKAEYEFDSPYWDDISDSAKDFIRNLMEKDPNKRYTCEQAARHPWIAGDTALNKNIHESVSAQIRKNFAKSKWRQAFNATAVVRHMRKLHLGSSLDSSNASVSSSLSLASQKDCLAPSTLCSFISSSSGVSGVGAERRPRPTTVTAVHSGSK
In short: (§2)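 KiNativ-type profiling in HeLa lysate (5 mg/mL total protein). Lysate preincubated 15 min with inhibitor at 50, 10, 2, 0.8 or 0 μM, then ATP or ADP acylphosphate probe added (5 μM final) for 10 min. Reaction stopped with urea and analysed by targeted MS, using up to four fragment ions per kinase peptide-probe conjugate. % inhibition calculated against untreated lysate. Duplicate reactions.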

[8] = target: Mitogen-activated protein kinase kinase kinase 1 (Homo sapiens, UniProt Q13233); assay: Inhibition of MAP3K1 in human HeLa cells lysate at 10 uM pre incubated for 15 mins followed by ADP acyl phosphate probe addition and measured after 10 mins by LC-MS/MS analysis relative to control; assay type: subcellular; conditions: time 25.0 min
Chain of Mitogen-activated protein kinase kinase kinase 1 (Q13233 whole entry): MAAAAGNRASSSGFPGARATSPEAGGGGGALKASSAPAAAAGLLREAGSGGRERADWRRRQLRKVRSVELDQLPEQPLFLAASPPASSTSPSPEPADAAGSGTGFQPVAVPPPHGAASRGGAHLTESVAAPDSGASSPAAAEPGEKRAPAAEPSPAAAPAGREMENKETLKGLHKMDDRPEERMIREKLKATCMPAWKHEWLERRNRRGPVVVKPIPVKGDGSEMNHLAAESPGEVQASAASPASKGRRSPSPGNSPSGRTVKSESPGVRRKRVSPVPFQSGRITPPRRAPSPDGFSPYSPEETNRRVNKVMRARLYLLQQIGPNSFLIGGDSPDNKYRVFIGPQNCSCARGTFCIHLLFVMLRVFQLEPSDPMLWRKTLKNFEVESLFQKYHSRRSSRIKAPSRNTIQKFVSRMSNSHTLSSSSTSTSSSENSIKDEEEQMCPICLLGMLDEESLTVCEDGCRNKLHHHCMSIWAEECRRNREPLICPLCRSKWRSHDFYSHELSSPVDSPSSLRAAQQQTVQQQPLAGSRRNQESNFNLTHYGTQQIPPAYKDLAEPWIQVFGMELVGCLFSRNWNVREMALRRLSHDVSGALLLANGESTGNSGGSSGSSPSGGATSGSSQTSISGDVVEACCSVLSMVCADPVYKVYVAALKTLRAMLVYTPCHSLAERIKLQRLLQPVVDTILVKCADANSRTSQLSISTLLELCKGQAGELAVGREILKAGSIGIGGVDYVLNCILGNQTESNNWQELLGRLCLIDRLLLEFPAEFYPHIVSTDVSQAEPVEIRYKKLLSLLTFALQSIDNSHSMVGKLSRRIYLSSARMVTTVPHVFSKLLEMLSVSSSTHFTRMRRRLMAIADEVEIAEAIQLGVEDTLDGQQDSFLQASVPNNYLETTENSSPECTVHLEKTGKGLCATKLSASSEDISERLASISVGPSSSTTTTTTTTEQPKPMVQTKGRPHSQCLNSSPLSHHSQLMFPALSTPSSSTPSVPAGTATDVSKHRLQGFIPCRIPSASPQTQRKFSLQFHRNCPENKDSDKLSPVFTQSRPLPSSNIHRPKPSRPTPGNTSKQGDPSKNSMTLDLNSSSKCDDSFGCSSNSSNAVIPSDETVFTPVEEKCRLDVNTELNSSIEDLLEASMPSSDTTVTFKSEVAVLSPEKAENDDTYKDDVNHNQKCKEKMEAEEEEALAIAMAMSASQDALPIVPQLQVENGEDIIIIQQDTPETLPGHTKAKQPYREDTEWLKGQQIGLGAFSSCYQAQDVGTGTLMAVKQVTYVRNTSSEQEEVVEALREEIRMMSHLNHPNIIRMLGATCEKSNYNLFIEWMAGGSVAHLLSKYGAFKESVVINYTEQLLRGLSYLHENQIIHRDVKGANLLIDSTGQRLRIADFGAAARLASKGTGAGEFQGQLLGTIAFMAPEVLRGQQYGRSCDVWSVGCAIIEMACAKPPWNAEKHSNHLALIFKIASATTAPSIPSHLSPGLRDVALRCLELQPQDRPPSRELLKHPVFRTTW

[9] = target: Cyclin-dependent kinase 2 (Homo sapiens, UniProt P24941); assay: Inhibition of CDK2 in human HeLa cells lysate at 10 uM pre incubated for 15 mins followed by ADP acyl phosphate probe addition and measured after 10 mins by LC-MS/MS analysis relative to control; assay type: subcellular; conditions: time 25.0 min; in short: as §1
[10] = target: Cyclin-dependent kinase 12 (Homo sapiens, UniProt Q9NYV4); assay: Inhibition of CRK7 in human HeLa cells lysate at 2 uM pre incubated for 15 mins followed by ADP acyl phosphate probe addition and measured after 10 mins by LC-MS/MS analysis relative to control; assay type: subcellular; conditions: time 25.0 min
[11] = target: Ephrin type-A receptor 2 (Homo sapiens, UniProt P29317); assay: Inhibition of EphA2 in human HeLa cells lysate at 50 uM pre incubated for 15 mins followed by ATP acyl phosphate probe addition and measured after 10 mins by LC-MS/MS analysis relative to control; assay type: subcellular; conditions: time 25.0 min
Chain of Ephrin type-A receptor 2 (P29317 whole entry): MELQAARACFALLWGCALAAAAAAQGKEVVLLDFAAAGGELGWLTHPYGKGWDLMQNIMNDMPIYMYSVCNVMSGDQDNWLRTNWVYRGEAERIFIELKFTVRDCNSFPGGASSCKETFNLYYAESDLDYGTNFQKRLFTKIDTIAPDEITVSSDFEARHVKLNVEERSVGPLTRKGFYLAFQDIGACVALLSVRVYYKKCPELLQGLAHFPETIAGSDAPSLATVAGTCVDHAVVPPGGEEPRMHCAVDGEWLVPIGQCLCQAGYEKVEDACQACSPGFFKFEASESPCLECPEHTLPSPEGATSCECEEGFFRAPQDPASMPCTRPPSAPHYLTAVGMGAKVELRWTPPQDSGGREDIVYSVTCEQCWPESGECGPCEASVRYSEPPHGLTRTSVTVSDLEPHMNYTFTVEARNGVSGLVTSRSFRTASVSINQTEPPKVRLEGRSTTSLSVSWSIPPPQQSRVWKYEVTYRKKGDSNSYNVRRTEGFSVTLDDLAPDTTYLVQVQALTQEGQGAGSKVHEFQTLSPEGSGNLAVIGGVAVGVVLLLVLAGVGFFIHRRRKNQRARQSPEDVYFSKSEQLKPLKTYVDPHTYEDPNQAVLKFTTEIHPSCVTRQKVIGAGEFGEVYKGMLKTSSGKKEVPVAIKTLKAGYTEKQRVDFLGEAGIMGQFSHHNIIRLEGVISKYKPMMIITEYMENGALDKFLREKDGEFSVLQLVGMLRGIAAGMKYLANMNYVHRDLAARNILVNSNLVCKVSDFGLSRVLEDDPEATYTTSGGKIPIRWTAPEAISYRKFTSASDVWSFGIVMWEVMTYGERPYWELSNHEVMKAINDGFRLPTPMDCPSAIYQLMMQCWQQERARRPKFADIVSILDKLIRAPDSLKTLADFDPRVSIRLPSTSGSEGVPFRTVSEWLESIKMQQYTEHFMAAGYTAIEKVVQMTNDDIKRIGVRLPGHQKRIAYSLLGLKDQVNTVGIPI

[12] = target: Calcium/calmodulin-dependent protein kinase type II subunit delta (Homo sapiens, UniProt Q13557); assay: Inhibition of CAMK2d in human HeLa cells lysate at 2 uM pre incubated for 15 mins followed by ATP acyl phosphate probe addition and measured after 10 mins by LC-MS/MS analysis relative to control; assay type: subcellular; conditions: time 25.0 min; in short: as §2
[13] = target: Phosphatidylinositol 5-phosphate 4-kinase type-2 beta (Homo sapiens) (UniProt P78356); assay: Inhibition of PIP5K2B in human HeLa cells lysate at 2 uM pre incubated for 15 mins followed by ATP acyl phosphate probe addition and measured after 10 mins by LC-MS/MS analysis relative to control; assay type: subcellular; conditions: time 25.0 min
Chain of Phosphatidylinositol 5-phosphate 4-kinase type-2 beta (Homo sapiens) (P78356 whole entry): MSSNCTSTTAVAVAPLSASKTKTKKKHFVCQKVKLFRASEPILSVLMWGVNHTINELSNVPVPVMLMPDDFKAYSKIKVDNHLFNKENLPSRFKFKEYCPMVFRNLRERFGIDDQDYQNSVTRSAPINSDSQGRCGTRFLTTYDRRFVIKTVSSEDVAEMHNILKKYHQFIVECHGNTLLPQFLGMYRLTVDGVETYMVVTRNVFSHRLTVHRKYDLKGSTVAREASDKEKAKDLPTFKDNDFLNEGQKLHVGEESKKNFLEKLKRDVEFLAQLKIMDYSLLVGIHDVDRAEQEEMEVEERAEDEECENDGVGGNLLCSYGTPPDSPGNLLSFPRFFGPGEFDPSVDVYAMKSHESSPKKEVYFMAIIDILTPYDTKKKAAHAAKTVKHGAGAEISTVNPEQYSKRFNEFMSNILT

[14] = target: Tyrosine-protein kinase CSK (Homo sapiens, UniProt P41240); assay: Inhibition of CSK in human HeLa cells lysate at 2 uM pre incubated for 15 mins followed by ATP acyl phosphate probe addition and measured after 10 mins by LC-MS/MS analysis relative to control; assay type: subcellular; conditions: time 25.0 min
Chain of Tyrosine-protein kinase CSK (P41240 2-450 limits assumed): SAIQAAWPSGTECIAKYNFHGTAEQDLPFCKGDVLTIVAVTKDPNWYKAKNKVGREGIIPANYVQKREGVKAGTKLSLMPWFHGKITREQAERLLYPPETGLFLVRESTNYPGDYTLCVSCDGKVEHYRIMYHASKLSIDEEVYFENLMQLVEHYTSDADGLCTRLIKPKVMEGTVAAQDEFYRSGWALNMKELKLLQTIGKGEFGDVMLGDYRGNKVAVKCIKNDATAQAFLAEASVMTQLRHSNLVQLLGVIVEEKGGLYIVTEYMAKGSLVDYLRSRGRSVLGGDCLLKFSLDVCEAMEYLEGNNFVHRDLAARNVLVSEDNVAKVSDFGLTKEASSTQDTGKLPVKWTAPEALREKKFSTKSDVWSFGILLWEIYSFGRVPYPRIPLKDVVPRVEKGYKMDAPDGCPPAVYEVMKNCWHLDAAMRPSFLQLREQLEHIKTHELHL

[15] = target: T2, Serine/threonine-protein kinase Chk1 (Homo sapiens) (UniProt O14757); assay: Inhibition of CHK1 in human HeLa cells lysate at 2 uM pre incubated for 15 mins followed by ATP acyl phosphate probe addition and measured after 10 mins by LC-MS/MS analysis relative to control; assay type: subcellular; conditions: time 25.0 min
T2 sequence (whole entry): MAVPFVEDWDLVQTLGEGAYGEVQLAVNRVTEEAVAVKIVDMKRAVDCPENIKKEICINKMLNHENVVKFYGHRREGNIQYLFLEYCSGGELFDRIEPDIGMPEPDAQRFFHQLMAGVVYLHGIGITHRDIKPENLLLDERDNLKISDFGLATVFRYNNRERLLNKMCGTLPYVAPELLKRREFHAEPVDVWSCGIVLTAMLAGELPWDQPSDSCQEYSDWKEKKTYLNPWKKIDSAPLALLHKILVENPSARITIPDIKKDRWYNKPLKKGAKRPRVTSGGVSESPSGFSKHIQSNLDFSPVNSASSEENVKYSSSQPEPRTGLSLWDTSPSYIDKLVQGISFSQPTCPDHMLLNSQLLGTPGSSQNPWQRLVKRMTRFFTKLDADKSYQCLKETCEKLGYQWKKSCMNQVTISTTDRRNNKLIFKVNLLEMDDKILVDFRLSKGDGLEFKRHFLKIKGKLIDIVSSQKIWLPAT

[16] = Toxicity in C57Bl/6 mouse assessed as effect on alanine aminotransferase level at 50 mg/kg, ip for 14 days (reference value: 35 U/L); assay type: organism-based; conditions: in vivo, 336 h, time 14 day

For `CCOc1cc(N2CCC(O)CC2)ccc1Nc1ncc2c(n1)N(C)c1ccccc1C(=O)N2C`, the IC50 [1] was > 50 µM, the IC50 [2] was > 50 µM and the IC50 [3] was > 50 µM. For the same compound, the IC50 [4] was > 50 µM, the IC50 [5] was > 50 µM and the inhibition [6] was 15.7%. The inhibition [7] was -1.9%, the inhibition [8] was 15.9% and the inhibition [9] was -3.8%. It also gave an inhibition [10] of 5.4%, an inhibition [11] of -7.8% and an inhibition [12] of -1.1%. It also gave an inhibition [13] of -2.7%, an inhibition [14] of -4.4% and an inhibition [15] of 5.4%. It also gave an Activity [16] of 402 U/L.
